Reference: ChEMBL document CHEMBL1129643 (J Med Chem, 1996)

How the values were obtained:
[1] = target: T1, Alpha-1A adrenergic receptor (Rattus norvegicus, UniProt P43140); experiment: Binding affinity to the alpha-1 adrenergic receptor using a radioligand [3H]prazosin binding assay in rat brain membranes; format: cell membranes
T1 sequence (P43140 whole entry): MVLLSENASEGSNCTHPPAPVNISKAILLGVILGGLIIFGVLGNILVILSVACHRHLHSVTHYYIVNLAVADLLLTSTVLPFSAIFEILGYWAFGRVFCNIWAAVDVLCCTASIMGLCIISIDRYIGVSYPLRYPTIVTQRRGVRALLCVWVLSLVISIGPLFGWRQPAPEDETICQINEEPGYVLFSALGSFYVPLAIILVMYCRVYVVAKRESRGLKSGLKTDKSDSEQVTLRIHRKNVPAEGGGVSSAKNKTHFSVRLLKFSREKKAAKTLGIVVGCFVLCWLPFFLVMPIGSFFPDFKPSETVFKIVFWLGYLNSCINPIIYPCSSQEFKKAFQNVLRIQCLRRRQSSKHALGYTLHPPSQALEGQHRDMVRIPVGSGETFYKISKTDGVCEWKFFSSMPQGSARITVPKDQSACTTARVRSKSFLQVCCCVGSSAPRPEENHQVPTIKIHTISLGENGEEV

D(2) dopamine receptor = D(2) dopamine receptor (Rattus norvegicus, UniProt P61169); experiment: Binding affinity to dopamine receptor D2 using a [3H]-spiperone binding assay in rat cortical membranes; format: cell membranes
Chain of D(2) dopamine receptor (P61169 whole entry): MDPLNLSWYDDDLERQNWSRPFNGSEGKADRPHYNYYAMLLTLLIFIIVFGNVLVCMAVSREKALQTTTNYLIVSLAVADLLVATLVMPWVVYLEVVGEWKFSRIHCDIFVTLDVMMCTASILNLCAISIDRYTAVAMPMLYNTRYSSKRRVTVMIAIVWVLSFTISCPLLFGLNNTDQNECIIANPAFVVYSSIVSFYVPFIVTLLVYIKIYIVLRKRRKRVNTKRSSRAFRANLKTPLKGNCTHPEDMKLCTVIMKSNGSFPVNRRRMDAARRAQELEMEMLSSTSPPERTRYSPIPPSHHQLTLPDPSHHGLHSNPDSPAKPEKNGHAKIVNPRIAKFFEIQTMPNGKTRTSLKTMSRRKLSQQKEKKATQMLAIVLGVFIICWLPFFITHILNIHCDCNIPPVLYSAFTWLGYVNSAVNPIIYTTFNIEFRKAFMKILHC

[2] = target: 5-hydroxytryptamine receptor 2A (Rattus norvegicus, UniProt P14842); experiment: Binding affinity to serotonin 5-hydroxytryptamine 2A receptors using a radioligand [3H]ketanserin binding assay in rat cortical membranes; format: cell membranes
Chain of 5-hydroxytryptamine receptor 2A (P14842 whole entry): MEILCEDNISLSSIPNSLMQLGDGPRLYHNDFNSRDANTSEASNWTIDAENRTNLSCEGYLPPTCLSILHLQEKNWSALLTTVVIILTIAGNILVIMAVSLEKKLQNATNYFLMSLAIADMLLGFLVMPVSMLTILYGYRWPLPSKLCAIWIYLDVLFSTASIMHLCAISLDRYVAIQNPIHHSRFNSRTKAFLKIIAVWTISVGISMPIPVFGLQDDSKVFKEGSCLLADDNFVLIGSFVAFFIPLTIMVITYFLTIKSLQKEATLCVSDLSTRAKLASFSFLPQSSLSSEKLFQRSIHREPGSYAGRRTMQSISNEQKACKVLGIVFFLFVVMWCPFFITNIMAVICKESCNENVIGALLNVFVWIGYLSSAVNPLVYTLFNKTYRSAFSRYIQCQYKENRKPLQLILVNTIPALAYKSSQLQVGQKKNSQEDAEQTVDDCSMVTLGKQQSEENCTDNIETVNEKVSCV

Rattus norvegicus [3] = experiment: Antagonism of Pergolide-Induced Circling Behavior in rats with unilateral 6-OHDA Lesions after 2 hr of sc injection; format: functional
How it was run: (§1)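 Rats with unilateral 6-OHDA lesions were given pergolide (0.050 µmol/kg, sc) to induce contralateral circling. Test compound was injected sc 2 h before pergolide. The effect of each dose was expressed as percent of the mean of control sessions held one week before and one week after the test session for each rat. At least four rats were used per dose.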

Rattus norvegicus [4] = experiment: Effective dose was measured to inhibit 50% of quipazine induced head twitches in rat after 2 hr of subcutaneous administration; format: functional; details: sc
How it was run: (§2)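 Rats received test compound sc or po, 2 or 24 h before quipazine (15 µmol/kg, sc). Head twitches were counted 30–40 min after quipazine. Counts were expressed as percent of a quipazine-treated control group, with at least four animals per dose.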

Rattus norvegicus [5] = experiment: Effective dose was measured to inhibit 50% of quipazine induced head twitches in rat after 24 hr r of subcutaneous administration; format: functional; details: sc; how it was run: as §2
Rattus norvegicus [6] = experiment: Effective dose was measured to inhibit 50% of quipazine induced head twitches in rat after 24 hr of peroral administration; details: po
Rattus norvegicus [7] = experiment: Effective dose was measured to inhibit 50% of quipazine induced head twitches in rat after 24 hr r of peroral administration; format: functional; details: po; how it was run: as §2
Rattus norvegicus [8] = species on record: Rattus norvegicus; experiment: Effective dose was measured as fifty percent inhibition of Pergolide induced rotations in rat; format: functional; how it was run: as §1

SMILES	IC50 [1] [nM]	IC50 (D(2) dopamine receptor) [nM]	IC50 [2] [nM]	further results
CN(CCN1CCNC1=O)Cc1cn(-c2ccc(F)cc2)c2ccc(Cl)cc12	23			
CN(CCCc1cn(-c2ccc(F)cc2)c2ccc(Cl)cc12)CCN1CCNC1=O	43			
CC(C)N1CCN(CCN(C)CCOc2cn(-c3ccc(F)cc3)c3cc(Cl)ccc23)C1=O	600			
CN(CCc1cn(-c2ccc(F)cc2)c2ccc(Cl)cc12)CCN1CCNC1=O	15			
CN(CCc1cn(-c2ccc(F)cc2)c2cc(Cl)ccc12)CCN1CCNC1=O	14	590	0.95	
CN(C)CCCCc1cn(-c2ccc(F)cc2)c2ccc(Cl)cc12	310	4800	100	
CN(C)CCSc1cn(-c2ccc(F)cc2)c2ccc(Cl)cc12	820		42	
CN(C)CCCc1cn(-c2ccc(F)cc2)c2ccc(Cl)cc12	73			
CN1CCN(CCOc2cn(-c3ccc(F)cc3)c3ccc(Cl)cc23)CC1	150	2.4	100	ED50 (Rattus norvegicus [3]): 0.048 µmol/kg
CN(C)CCc1cn(-c2ccc(F)cc2)c2cc(Cl)ccc12	130	650	5.5	
CN(CCSc1cn(-c2ccc(F)cc2)c2ccc(Cl)cc12)CCN1CCNC1=O	650	790		
Fc1ccc(-n2cc(OCCN3CCCCC3)c3cc(Cl)ccc32)cc1	32			
CN(C)CCOc1cn(-c2ccc(F)cc2)c2ccc(Cl)cc12	17			
CN(C)Cc1cn(-c2ccc(F)cc2)c2ccc(Cl)cc12	18			
CC(C)N1CCN(CCN(C)CCc2cn(-c3ccc(F)cc3)c3cc(Cl)ccc23)C1=O	400	190	5.8	
CC(C)N1CCN(CCN2CCC(c3cn(-c4ccc(F)cc4)c4cc(Cl)ccc34)CC2)C1=O				ED50 (Rattus norvegicus [3]): > 17 µmol/kg; ED50 (Rattus norvegicus [4]): 0.11 µmol/kg; ED50 (Rattus norvegicus [5]): 0.052 µmol/kg; ED50 (Rattus norvegicus [6]): 0.055 µmol/kg
CN(C)CCCOc1cn(-c2ccc(F)cc2)c2ccc(Cl)cc12	> 100	24	27	
CN(C)CCc1cn(-c2ccc(F)cc2)c2ccc(Cl)cc12	40			
CN(CCCCN1CCNC1=O)Cc1cn(-c2ccc(F)cc2)c2ccc(Cl)cc12	> 100	20	110	
CN(CCCN1CCNC1=O)CCc1cn(-c2ccc(F)cc2)c2cc(Cl)ccc12	54	400	1.9	ED50 (Rattus norvegicus [4]): 4.7 µmol/kg; ED50 (Rattus norvegicus [5]): 8.5 µmol/kg
Fc1ccc(-n2cc(OCCN3CCOCC3)c3cc(Cl)ccc32)cc1	110			
CN(CCOc1cn(-c2ccc(F)cc2)c2cc(Cl)ccc12)CCN1CCNC1=O	41			ED50 (Rattus norvegicus [7]): 0.25 µmol/kg; ED50 (Rattus norvegicus [4]): 0.63 µmol/kg
C#CCN(CCOc1cn(-c2ccc(F)cc2)c2ccc(Cl)cc12)CCN1CCNC1=O	88			
CN(C)CCOc1cn(-c2ccc(F)cc2)c2cc(Cl)ccc12	170			
CN(CCCN1CCNC1=O)CCc1cn(-c2ccc(F)cc2)c2ccc(Cl)cc12	14			
CCN(CCOc1cn(-c2ccc(F)cc2)c2ccc(Cl)cc12)CCN1CCNC1=O	12			
CN(CCOc1cn(-c2ccc(F)cc2)c2ccc(Cl)cc12)CCN1CCNC1=O	5.7			ED50 (Rattus norvegicus [3]): 3.6 µmol/kg; ED50 (Rattus norvegicus [4]): 0.32 µmol/kg; ED50 (Rattus norvegicus [5]): > 9.1 µmol/kg
CNc1cc(OC)c(C(=O)N[C@H]2CCN(Cc3ccccc3)[C@H]2C)cc1Cl [NEMONAPRIDE]			49	ED50 (Rattus norvegicus [3]): 0.0057 µmol/kg
Cc1nc2sccn2c(=O)c1CCN1CCC(=C(c2ccc(F)cc2)c2ccc(F)cc2)CC1 [RITANSERIN]				ED50 (Rattus norvegicus [8]): > 21 µmol/kg; ED50 (Rattus norvegicus [4]): 0.1 µmol/kg; ED50 (Rattus norvegicus [5]): 0.98 µmol/kg
O=C1NCCN1CCN1CCC(c2cn(-c3ccc(F)cc3)c3ccc(Cl)cc23)CC1 [SERTINDOLE]				ED50 (Rattus norvegicus [3]): 3.7 µmol/kg; ED50 (Rattus norvegicus [7]): 0.039 µmol/kg; ED50 (Rattus norvegicus [4]): 0.035 µmol/kg; ED50 (Rattus norvegicus [5]): 0.03 µmol/kg
